By EC50 is commonly meant the concentration at which the effect is half-maximal. One may read the IC50 as the point on the concentration scale where inhibition reaches its midpoint. The low end stands for greater potency in that assay, the high end for weaker potency in that assay. Broadly, the Ki is a dissociation constant, usually derived from enzyme kinetics or from competition with a known ligand. A higher Ki goes with a looser hold on the target.

The test system of series [1] is C8166. In words: The compound was tested for inhibition against HIV-III B from C8 166 cell lines. The series is classed as functional, cell-based. As to conditions: Homo sapiens. The gist of the method: (§1)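 C8166 cells at 90 × 10³ cells/mL infected with 100 TCID₅₀ HIV with or without compound for 2 h at 37 °C. Cells washed, replated at 35 × 10³ cells/200 μL, and kept 5 days with drug. Cytopathic protection and toxicity both read by MTT (OD 490/650 nm). EC₅₀ and IC₅₀ from median effect equation; SI = IC₅₀/EC₅₀.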

A short description of series [2]: The compound was tested for cytotoxicity against Daudi human cell line. As to conditions: Daudi cells, read-out: TC50 (the source's name). Type of series: cell-based. The gist of the method:
(§2)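 Cells seeded in 96-well plates: human PHA-stimulated lymphocytes 20 000, 3T3 10 000, NSO 3 000, Daudi 300 per well. Graded compound concentrations added 12 h after plating; 48 h exposure. MTT (5 mg/mL stock) added for 2 h at 37 °C, then SDS/DMF extraction buffer overnight. OD read at 570 nm, blank subtracted, reported as OD × 1000.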

The nature of series [3]: The compound was tested for cytotoxicity against NSO murine cell lines. Type of series: cell-based. Conditions: mouse, NSO cells; read-out: TC50 (the source's name). Put shortly: as §2
Series [4] concerns CEM-SS. In words: The compound was tested for inhibition against HIV-1 from CEM-SS cell lines. Type of series: functional, cell-based. Conditions: Homo sapiens. Put shortly:
(§3)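 Testing by the NCI AIDS Antiviral Screening Program: protection of HIV-1-infected CEM-SS T4 lymphocytes from cell death, run alongside an AZT control. EC₅₀ is the concentration giving 50% survival of infected cells relative to uninfected untreated controls. IC₅₀ is the concentration giving 50% survival of uninfected cells. SI = IC₅₀/EC₅₀.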

The target in series [5] is Human immunodeficiency virus type 1 reverse transcriptase (Human immunodeficiency virus 1, UniProt Q72547, Y188L). In words: In vitro inhibitory activity against HIV-1 mutant Reverse transcriptase containing the single amino acid substitution Y188L. The gist of the method: (§4)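 Template poly(rA):oligo(dT) (0.3 μM 3'-OH ends) with 10 μM [3H]dTTP, incubated at 37 °C. Acid-precipitable counts taken on filters. Inhibitor spanned 0.2–5 Ki. Ki came from Lineweaver–Burk and Dixon plots, triplicate runs.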

In series [6] the target is Human immunodeficiency virus type 1 reverse transcriptase (Human immunodeficiency virus 1, UniProt Q72547, Y181I). In words: In vitro inhibitory activity against HIV-1 mutant Reverse transcriptase containing the single amino acid substitution Y181I. Put shortly: as §4
Series [7] has as its target Human immunodeficiency virus type 1 reverse transcriptase (Human immunodeficiency virus 1, UniProt Q72547). Briefly: In vitro inhibitory activity against HIV-1 wild type reverse transcriptase (RT).
A short description of series [8]: The compound was tested for cytotoxicity against Human Lymphocytes. Conditions: read-out: TC50 (the source's name). Put shortly:
as §2

Series [9] deals with Human immunodeficiency virus type 1 reverse transcriptase (Human immunodeficiency virus 1, UniProt Q72547, L100I). Briefly: In vitro inhibitory activity against HIV-1 mutant Reverse transcriptase containing the single amino acid substitution L100I. The gist of the method: as §4
The nature of series [10]: The compound was tested for cytotoxicity against 3T3 fibroblast murine cell line. Type of series: cell-based. Conditions: mouse, NIH3T3 fibroblast cells; read-out: TC50 (the source's name). The gist of the method: as §2
The target of series [11] is Human immunodeficiency virus type 1 reverse transcriptase (Human immunodeficiency virus 1, UniProt Q72547, K103N). Briefly: In vitro inhibitory activity against HIV-1 mutant Reverse transcriptase containing the single amino acid substitution K103N. The gist of the method:
as §4

Series [12] addresses Human immunodeficiency virus type 1 reverse transcriptase (Human immunodeficiency virus 1, UniProt Q72547, V106A). In words: In vitro inhibitory activity against HIV-1 mutant Reverse transcriptase containing the single amino acid substitution V106A. Put shortly: as §4
The test system of series [13] is Human immunodeficiency virus 3. Briefly: The compound was tested in presence of AZT for Anti-viral activity of compound in C8166 cells infected with HIV-IIIB. As to conditions: Human immunodeficiency virus 1, IIIB. Type of series: functional, organism-based. Put shortly:
(§5)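 C8166 cells at 90 × 10³ cells/mL exposed to 100 TCID₅₀ HIV with or without drug (alone, or together with AZT) for 2 h at 37 °C, 5% CO₂. Cells then washed and replated at 35 × 10³ cells/200 μL and cultured 5 days with the same drug levels. Protection from cytopathic effect read by MTT at 490/650 nm; EC₅₀ from median effect equation.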

For series [14], the system named is Human immunodeficiency virus 3. In words: The compound was tested for Anti-viral activity of AZT with compound in C8166 cells infected with HIV-IIIB. The series is classed as functional, organism-based. Conditions: Human immunodeficiency virus 1, IIIB. Put shortly:
as §5

Series [15] in a line: The compound was tested for cytotoxicity against NSO murine cell line. As to conditions: mouse, NSO cells; read-out: TC50 (the source's name). Type of series: cell-based. The gist of the method: as §2
Series [16] has as its system Human immunodeficiency virus 3. In words: The compound was tested for Anti-viral activity of compound alone in C8166 cells infected with HIV-IIIB. Conditions: Human immunodeficiency virus 1, IIIB. Type of series: functional, organism-based. The gist of the method: as §5
The nature of series [17]: […] index values calculated at 50% viral activity using mutually nonexclusive forms of equation. The gist of the method: (§6)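 Chou–Talalay multiple drug effect analysis of compound combined with AZT in acutely HIV-infected C8166 cells. Combination index computed at 50% effect under the mutually exclusive or mutually nonexclusive assumption.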
The nature of series [18]: […] index values calculated at 50% viral activity using mutually exclusive forms of equation. Put shortly:
as §6

For series [19], the system named is Human immunodeficiency virus 1. In words: (§7) The compound was tested for inhibition against HIV-1 from CEM-SS cell lines. Type of series: functional, organism-based. Conditions: Human immunodeficiency virus 1, CEM-SS. Put shortly: as §3
In series [20] the test system is Human immunodeficiency virus 3. In words: The compound was tested in presence of AZT for Anti-viral of compound in C8166 cells infected with HIV-IIIB. Type of series: functional, organism-based. Conditions: Human immunodeficiency virus 1, IIIB. Put shortly: as §5
In series [21] the test system is Human immunodeficiency virus 3. Briefly: (§8) The compound was tested for inhibition against HIV-III B from C8 166 cell lines. Type of series: functional, organism-based. Conditions: Human immunodeficiency virus 1, IIIB, C8166. The gist of the method:
as §1

Series [22] has as its system CEM-SS. The series is described as §7. Type of series: functional, cell-based. Conditions: Homo sapiens. Put shortly:
as §3

The subject of series [23] is C8166. The series is described as §8. As to conditions: Homo sapiens. Type of series: functional, cell-based. The gist of the method:
as §1

`CCC1(c2ccccc2)Oc2ccccc2-n2cccc2C1=O` (stereo not given): the values for the EC50 in the series with C8166 [1] and in the series with CEM-SS [4] were 0.8 µM and 0.47 µM, respectively. For the same compound, inhibition in the series with C8166 [1] was half-maximal at 10 µM (IC50). Also, the CC50 stood at 26 µM in series [2], 24 µM in [3], 32 µM in series [8] and 33 µM in [10]. In addition, the Ki in [5] was above 10 µM; in series [6] it was above 10 µM; in series [7] it was 0.19 µM; in series [9], 0.75 µM; in series [11], 7.7 µM; in [12], 3.9 µM.
As for `CCC1(c2ccccc2)Oc2cccnc2-n2cccc2C1=O` (stereo not given), the EC50 with C8166 [1] was 0.054 µM; in series [13] it was 0.017 µM; in series [14], 0.00317 µM; with CEM-SS [4] it was 0.069 µM; in [16] it was 0.054 µM. The figures for the IC50 in the series with C8166 [1] and in the series on CEM-SS [4] were 6 µM and 3.9 µM, respectively. Besides, the CC50 in [2] was determined as 13 µM; in series [15] it was 14 µM; in series [8] it was 13 µM; in series [10], 10 µM. In addition, the Ki was found to be 1.5 µM in series [5]; 4 µM in series [6]; 0.022 µM in series [7]; 0.04 µM in series [9]; 0.3 µM in [11]; 0.07 µM in series [12]. Also, the CI is 0.303 in series [17] and 0.302 in series [18].
In the series on CEM-SS [4], `CCC1(c2cccs2)Oc2ccccc2-n2cccc2C1=O` (stereo not given) gave an EC50 of 0.115 µM. Also, half-maximal inhibition in the series with CEM-SS [4] (IC50) required 11 µM. In addition, the Ki in series [5] came out at 0.3 µM; in series [6], 0.97 µM; in series [7], 0.03 µM; in series [9], 0.07 µM; in series [11] it was 0.4 µM; in series [12], 0.11 µM.
On to `CCC1(c2cccc(C)c2)Oc2ccccc2-n2cccc2C1=O` (stereo not given), for which the EC50 in [14] amounted to 0.00325 µM; in series [19] it was 0.35 µM; in series [20] it was 0.011 µM; in [16] it was 0.425 µM. Besides, the CC50 in series [2], in [15], in series [8] and in series [10] was above 1000 µM each time. The IC50 in [19] worked out at 119 µM; in series [21], 52 µM. Moreover, the Ki stood at 1.9 µM in series [5]; 4 µM in series [6]; 0.07 µM in [7]; 0.1 µM in [9]; 1.1 µM in series [11]; 0.25 µM in [12]. For the same compound, the CI in series [17] and in [18] was 0.04 throughout.
For the compound `CCC1(c2cccs2)Oc2cccnc2-n2cccc2C1=O` (stereo not given), the results for the IC50 in the series with C8166 [1] and with CEM-SS [4] were 20.5 µM and above 2 µM, respectively. For the same compound, the CC50 in [2] is 29 µM; in series [15], 26 µM; in [8], 30 µM; in series [10], 35 µM. Also, a half-maximal response in the series on CEM-SS [4] (EC50) required 0.15 µM. The Ki was determined as 0.475 µM in [5]; 0.43 µM in series [6]; 0.093 µM in series [7]; 0.09 µM in series [9]; 0.045 µM in series [11]; 0.09 µM in [12].
For the compound `CCC1(c2cccc(OC)c2)Oc2ccccc2-n2cccc2C1=O` (stereo not given), the CC50 was 280 µM in series [2], 230 µM in [15], 200 µM in [8] and 210 µM in series [10]. For the same compound, the EC50 in [19] is 0.04 µM. For the same compound, the IC50 in series [19] stood at 0.2 µM; in [21] it was 7 µM. Further, the Ki in series [5] is above 10 µM; in [6] it was above 10 µM; in series [7] it was 0.06 µM; in series [9], 0.011 µM; in [11], 0.022 µM; in series [12], 0.01 µM.
`CCC1(c2cccc(F)c2)Oc2ccccc2-n2cccc2C1=O` (stereo not given): the CC50 was found to be 720 µM in [2], 720 µM in series [15], 720 µM in series [8] and 710 µM in series [10]. The Ki in [5] was determined as 1.5 µM; in [6] it was 4 µM; in [7] it was 0.1 µM; in series [9], 0.16 µM; in [11], 0.07 µM; in series [12] it was 0.4 µM. In addition, the EC50 in the series on CEM-SS [22] was determined as 0.072 µM; with C8166 [23] it was 1.1 µM. The IC50 with CEM-SS [22] stood at 2 µM; in the series on C8166 [23], 13.8 µM.
With `CCC1(c2cc(F)cc(F)c2)Oc2ccccc2-n2cccc2C1=O` (stereo not given), the Ki is above 10 µM in series [5]; 6.8 µM in [6]; 1.5 µM in series [7]; 1.7 µM in [9]; 2.7 µM in series [11]; 3 µM in series [12]. The compound further showed an IC50 in [21] of 17.1 µM.
For the compound `CCC1(c2cccc(C)c2)Oc2cccnc2-n2cccc2C1=O` (stereo not given), the EC50 in the series on C8166 [1] came out at 0.27 µM; in the series with CEM-SS [4], 0.027 µM. Further, the IC50 with C8166 [1] was 7.2 µM; with CEM-SS [4], above 2 µM. Besides, the CC50 turned out to be 380 µM in series [2], 410 µM in [15], 400 µM in [8] and 400 µM in [10]. Moreover, the Ki in series [5] turned out to be 1.5 µM; in series [6], 1.2 µM; in series [7], 0.021 µM; in series [9], 0.044 µM; in series [11] it was 0.03 µM; in series [12] it was 0.4 µM.
In the case of `CCC1(c2ccc(C)cc2)Oc2ccccc2-n2cccc2C1=O` (stereo not given), the Ki in series [7] came out at 0.97 µM. This counts as sub-micromolar.

The values above are taken from ChEMBL document CHEMBL1132456 (J Med Chem, 1999).
